In ChEMBL document CHEMBL1131936, “Structure-activity relationships of a series of benzothiophene-derived NPY Y1 antagonists: optimization of the C-2 side chain” (Bioorg Med Chem Lett, 1999):

Legend:
[1] = target: T1, Neuropeptide Y receptor type 1 (Homo sapiens, UniProt P25929); test: Ability to displace [125I]pPYY from AV12 cell line stably transfected with cloned human neuropeptide Y receptor type 1.; assay type: cell-based
T1 sequence (P25929 whole entry): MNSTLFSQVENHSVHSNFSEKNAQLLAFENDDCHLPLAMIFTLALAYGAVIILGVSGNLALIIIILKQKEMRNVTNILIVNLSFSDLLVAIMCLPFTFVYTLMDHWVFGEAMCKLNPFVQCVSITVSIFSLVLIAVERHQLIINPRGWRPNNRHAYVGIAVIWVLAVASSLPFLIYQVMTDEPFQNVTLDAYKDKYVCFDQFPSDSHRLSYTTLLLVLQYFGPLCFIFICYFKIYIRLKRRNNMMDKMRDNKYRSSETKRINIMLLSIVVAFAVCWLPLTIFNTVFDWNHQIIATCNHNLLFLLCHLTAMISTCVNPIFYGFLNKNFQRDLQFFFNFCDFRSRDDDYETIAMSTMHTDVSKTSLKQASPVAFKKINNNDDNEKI
How it was run: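 Membranes prepared from AV12 cells stably transfected with the human Y1 receptor; test compound displacement of 125I-porcine PYY binding measured, method as previously reported. Ki reported in μM.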

[2] = target: T1, Neuropeptide Y receptor type 1; test: Functional Neuropeptide Y receptor type 1 antagonism was evaluated by its ability to reverse NPY induced inhibition of forskolin-stimulated cyclic AMP production in SK-N-MC cells; assay type: cell-based
How it was run: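 SK-N-MC cells; forskolin-stimulated cyclic AMP production inhibited by NPY, and test compound reversal of this inhibition measured. Ki derived, n = 2–3 determinations.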

SMILES | Ki [1] [nM] | Ki [2] [nM]
CN(C)C1CCN(CCc2c(COc3ccccc3CO)sc3ccccc23)CC1 | 450 | 
Cc1ccc(OCc2sc3ccccc3c2CCN2CCC(N(C)C)CC2)c(C(C)(C)C)c1 | 2830 | 
CN(C)C1CCN(CCc2c(CO)sc3ccccc23)CC1 | 88000 | 
CN(C)C1CCN(CCc2c(COc3ccc(Cl)cc3Cl)sc3ccccc23)CC1 | 140 | 4700
CNCc1cc(Br)ccc1OCc1sc2ccccc2c1CCN1CCC(N(C)C)CC1 | 660 | 
Cc1ccccc1OCc1sc2ccccc2c1CCN1CCC(N(C)C)CC1 | 420 | 
CN(C)C1CCN(CCc2c(COc3ccc(Br)cc3Br)sc3ccccc23)CC1 | 120 | 
CN(C)C1CCN(CCc2c(C(O)c3ccc(Cl)cc3Cl)sc3ccccc23)CC1 (stereo unspecified) | 3800 | 
Clc1ccc(OCc2sc3ccccc3c2CN2CCCCC2)cc1 | 11100 | 
CN(C)C1CCN(CCc2c(COc3ccc(Cl)cc3)sc3ccccc23)CC1 | 310 | 
Clc1ccc(OCc2sc3ccccc3c2CCN2CCCCC2)cc1 | 1900 | 
CN(C)C1CCN(CCc2c(COc3ccc(Br)cc3)sc3ccccc23)CC1 | 160 | 
CN(C)C1CCN(CCc2c(COc3ccc(Br)cc3C#N)sc3ccccc23)CC1 | 13 | 
CN(C)C1CCN(CCc2c(COc3ccc(Br)cc3CO)sc3ccccc23)CC1 | 15 | 1200
CN(C)C1CCN(CCc2c(COc3ccc(-c4ccccc4)cc3)sc3ccccc23)CC1 | 3700 | 
CN(C)C1CCN(CCc2c(COc3ccc(Br)cc3C(N)=O)sc3ccccc23)CC1 | 172 | 
CN(C)C1CCN(CCc2c(C#Cc3ccc(Cl)cc3Cl)sc3ccccc23)CC1 | 7900 | 
Cc1ccc(OCc2sc3ccccc3c2CCN2CCC(N(C)C)CC2)c(Br)c1 | 78 | 
CN(C)C1CCN(CCc2c(C(=O)Nc3ccc(Cl)cc3Cl)sc3ccccc23)CC1 | 2300 | 
CN(C)C1CCN(CCc2c(COc3ccccc3)sc3ccccc23)CC1 | 1260 | 
Cc1cc(C)c(OCc2sc3ccccc3c2CCN2CCC(N(C)C)CC2)c(C)c1 | 2420 | 
CN(C)C1CCN(CCc2c(/C=N/Nc3ccc(Cl)cc3Cl)sc3ccccc23)CC1 | 4500 | 
CN(C)C1CCN(CCc2c(CNc3ccc(Cl)cc3Cl)sc3ccccc23)CC1 | 1700 | 
CN(C)C1CCN(CCc2c(COc3ccc(C(F)(F)F)cc3)sc3ccccc23)CC1 | 740 | 
CN(C)C1CCN(CCc2c(C(Oc3ccc(Cl)cc3Cl)c3ccccc3)sc3ccccc23)CC1 (stereo unspecified) | 5800 | 

SMILES | Ki [1] [nM] | Ki [2] [nM]
Cc1cc(Br)ccc1OCc1sc2ccccc2c1CCN1CCC(N(C)C)CC1 | 420 | 
CN(C)C1CCN(CCc2c(COc3ccccc3Br)sc3ccccc23)CC1 | 450 | 
COC(c1ccc(Cl)cc1Cl)c1sc2ccccc2c1CCN1CCC(N(C)C)CC1 (stereo unspecified) | 4000 | 
CN(C)C1CCN(CCc2c(CCOc3ccc(Cl)cc3Cl)sc3ccccc23)CC1 | 2800 | 
CN(C)Cc1cc(Br)ccc1OCc1sc2ccccc2c1CCN1CCC(N(C)C)CC1 | 2430 | 
CN(C)C1CCN(CCc2c(COc3ccc(Br)cc3C(F)(F)F)sc3ccccc23)CC1 | 720 | 
CC(CN1CCC(N(C)C)CC1)c1c(COc2ccc(Cl)cc2Cl)sc2ccccc12 (stereo unspecified) | 690 | 
CN(C)C1CCN(CCc2c(COc3ccc(CO)cc3Br)sc3ccccc23)CC1 | 190 | 
CN(C)C1CCN(CCc2c(/C=N/c3ccc(Cl)cc3Cl)sc3ccccc23)CC1 | 12600 | 
CN(C)C1CCN(CCc2c(COc3c(Br)cc(Br)cc3Br)sc3ccccc23)CC1 | 3600 | 
Cc1ccc(OCc2sc3ccccc3c2CCN2CCC(N(C)C)CC2)cc1 | 370 | 
C=CCc1ccccc1OCc1sc2ccccc2c1CCN1CCC(N(C)C)CC1 | 980 | 
CN(C)C1CCN(CCc2c(C(C)(C)Oc3ccc(Cl)cc3Cl)sc3ccccc23)CC1 | 12000 | 
CN(C)C1CCN(CCc2c(Cc3ccc(Cl)cc3Cl)sc3ccccc23)CC1 | 4200 | 
COCc1cc(Br)ccc1OCc1sc2ccccc2c1CCN1CCC(N(C)C)CC1 | 11 | 
CN(C)C1CCN(CCc2c(COc3ccc(C#N)cc3Br)sc3ccccc23)CC1 | 380 | 
CN(C)C1CCN(CCc2c(C(=O)c3ccc(Cl)cc3Cl)sc3ccccc23)CC1 | 5600 | 
CN(C)C1CCN(CCc2c(-c3ccc(Cl)cc3Cl)sc3ccccc23)CC1 | 6500 | 
CC(Oc1ccc(Cl)cc1Cl)c1sc2ccccc2c1CCN1CCC(N(C)C)CC1 (stereo unspecified) | 1700 | 
CN(C)C1CCN(CCc2c(/C=C/c3ccc(Cl)cc3Cl)sc3ccccc23)CC1 | 12400 | 
CN(C)C1CCN(CCc2c(COc3ccccc3C=O)sc3ccccc23)CC1 | 2760 | 
Clc1ccc(OCc2sc3ccccc3c2CCCN2CCCCC2)cc1 | 2600 | 
Cc1ccc(OCc2sc3ccccc3c2CCN2CCC(N(C)C)CC2)c(C)c1 | 120 | 
CN(C)C1CCN(CCc2c(COc3ccccc3I)sc3ccccc23)CC1 | 380 | 
